Test results published in ChEMBL document CHEMBL1144562, “Synthesis of a new class of 2-anilino substituted nicotinyl arylsulfonylhydrazides as potential anticancer and antibacterial agents” (2007).
In brackets after ≈: the same amount, converted by molar mass.

Key:
HT-29 = test: Antitumor activity against HT29 cells; assay type: functional; conditions: Homo sapiens; for TGI: read-out: Log TGI (converted)
NCI-H23 = test: Antitumor activity against NCI-H23 cells; assay type: functional; conditions: Homo sapiens; for TGI: read-out: Log TGI (converted)
SF-295 = test: Antitumor activity against SF295 cells; assay type: functional; conditions: Homo sapiens; for CC50: read-out: Log LC50 (the source's name) (converted); for TGI: read-out: Log TGI (converted)
EKVX = test: Antitumor activity against EKVX cells; assay type: functional; conditions: Homo sapiens; for TGI: read-out: Log TGI (converted)
SK-OV-3 = test: Antitumor activity against SKOV3 cells; assay type: functional; conditions: Homo sapiens; for CC50: read-out: Log LC50 (the source's name) (converted); for TGI: read-out: Log TGI (converted)
Procedure, shortened: (§1)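 Tested in the NCI 60-human-tumour-cell-line panel at five concentrations, in 10-fold dilutions from 10^-4 to 10^-8 M. Three parameters were taken from the dose-response data, each as log10 of the molar concentration: GI50 (50% net growth inhibition), TGI (total growth inhibition) and LC50 (50% net cell death).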

[1] = Antitumor activity against LOX IMV1 cells; assay type: functional; conditions: Homo sapiens; for TGI: read-out: Log TGI (converted)
OVCAR-5 = test: Antitumor activity against OVCAR5 cells; assay type: functional; conditions: Homo sapiens; for CC50: read-out: Log LC50 (the source's name) (converted); for TGI: read-out: Log TGI (converted)
SK-MEL-2 = test: Antitumor activity against SK-MEL-2 cells; assay type: functional; conditions: Homo sapiens; for TGI: read-out: Log TGI (converted)
HCT-15 = test: Antitumor activity against HCT15 cells; assay type: functional; conditions: Homo sapiens; for TGI: read-out: Log TGI (converted)
Hs-578T = test: Antitumor activity against HS578T cells; assay type: functional; conditions: Homo sapiens; for CC50: read-out: Log LC50 (the source's name) (converted); for TGI: read-out: Log TGI (converted)
Vibrio = test: Antibacterial activity against Vibrio species after 18 hrs; assay type: functional
Procedure, shortened: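 Disc diffusion (Kirby–Bauer) on Mueller-Hinton agar inoculated with fresh bacteria at 1-5 × 10^4 cfu mL-1. Compounds were dissolved in DMF at a range of concentrations, and discs were placed in triplicate. Plates were incubated at 30 °C for 18 h. MIC was taken as the lowest concentration giving no visible bacterial growth on the plate.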

UO-31 = test: Antitumor activity against UO31 cells; assay type: functional; conditions: Homo sapiens; for TGI: read-out: Log TGI (converted); procedure, shortened: as §1
MOLT-4 = test: Antitumor activity against MOLT4 cells; assay type: functional; conditions: Homo sapiens; for TGI: read-out: Log TGI (converted)
[2] = Antitumor activity against HL60 (TB) cells; assay type: functional, HL-60(TB); conditions: Homo sapiens, HL-60; for TGI: read-out: Log TGI (converted)
Procedure, shortened: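 NCI 60-cell-line in vitro screen (leukaemia subpanel). Compound tested at five 10-fold dilutions from 10^-4 to 10^-8 M. Dose-response parameters: GI50 (concentration giving 50% net growth inhibition), TGI (total growth inhibition) and LC50 (50% net cell death), each reported as log10 of molar concentration.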

786-0 = test: Antitumor activity against 786-0 cells; assay type: functional; conditions: Homo sapiens; for TGI: read-out: Log TGI (converted)
NCI-H226 = test: Antitumor activity against NCI-H226 cells; assay type: functional; conditions: Homo sapiens; for CC50: read-out: Log LC50 (the source's name) (converted); for TGI: read-out: Log TGI (converted)
RXF 393 = test: Antitumor activity against RXF393 cells; assay type: functional; conditions: Homo sapiens; for TGI: read-out: Log TGI (converted)
NCI/ADR-RES = test: Antitumor activity against NCI/ADR-RES cells; assay type: functional; conditions: Homo sapiens; for TGI: read-out: Log TGI (converted)
COLO 205 = test: Antitumor activity against COLO205 cells; assay type: functional; conditions: Homo sapiens; for TGI: read-out: Log TGI (converted)
RPMI-8226 = test: Antitumor activity against RPMI-8226 cells; assay type: functional; conditions: Homo sapiens; for TGI: read-out: Log TGI (converted)
NCI-H522 = test: Antitumor activity against NCI-H522 cells; assay type: functional; conditions: Homo sapiens
IGROV-1 = test: Antitumor activity against IGROV1 cells; assay type: functional; conditions: Homo sapiens
[3] = read-out: Log LC50 (the source's name) (converted)

## O=C(NNS(=O)(=O)c1ccc(Cl)cc1Cl)c1cccnc1Nc1ccc(Cl)cc1
HT-29
  GI50: 22.9 µM
  LC50: > 100 µM
  TGI: 53.7 µM
NCI-H23
  GI50: 17.4 µM
  LC50: > 100 µM
  TGI: 42.7 µM
SF-295
  GI50: 30.2 µM
  CC50: > 100 µM
  TGI: 77.6 µM
EKVX
  GI50: 26.3 µM
  LC50: > 100 µM
  TGI: > 100 µM
SK-OV-3
  GI50: 17 µM
  CC50: > 100 µM
  TGI: 52.5 µM
[1]
  GI50: 20.9 µM
  LC50: > 100 µM
  TGI: 46.8 µM
OVCAR-5
  GI50: 26.3 µM
  CC50: > 100 µM
  TGI: 77.6 µM
SK-MEL-2
  GI50: 18.6 µM
  LC50: 97.7 µM
  TGI: 42.7 µM
HCT-15
  GI50: 33.1 µM
  LC50: 100 µM
  TGI: > 100 µM
Hs-578T
  GI50: 17.8 µM
  CC50: 97.7 µM
  TGI: 41.7 µM
Vibrio
  MIC: 14 µg/mL (≈ 29.7 µM)
UO-31
  GI50: 37.2 µM
  LC50 (50% net cell death): > 100 µM
  TGI: > 100 µM
MOLT-4
  GI50: 19.5 µM
  LC50: > 100 µM
  TGI: 57.5 µM
[2]
  GI50: 24 µM
  LC50: 83.2 µM
  TGI: 44.7 µM
786-0
  GI50: 19.5 µM
  LC50 (lethal concentration, 50%): > 100 µM
  TGI: 49 µM
NCI-H226
  GI50: 24 µM
  CC50: > 100 µM
  TGI: 58.9 µM
RXF 393
  GI50: 17 µM
  LC50: > 100 µM
  TGI: 43.7 µM
NCI/ADR-RES
  GI50: 23.4 µM
  LC50: > 100 µM
  TGI: 75.9 µM
COLO 205
  GI50: 12 µM
  LC50: 49 µM
  TGI: 24.5 µM
RPMI-8226
  GI50: 17.8 µM
  LC50: > 100 µM
  TGI: 53.7 µM

## O=C(NNS(=O)(=O)c1ccc(F)cc1)c1cccnc1Nc1ccc(Cl)cc1Cl
HT-29
  GI50: 21.9 µM
  LC50: > 100 µM
  TGI: 57.5 µM
NCI-H23
  GI50: 36.3 µM
  LC50: > 100 µM
  TGI: > 100 µM
SF-295
  GI50: 37.2 µM
  CC50: > 100 µM
  TGI: > 100 µM
EKVX
  GI50: 29.5 µM
  LC50: > 100 µM
  TGI: > 100 µM
SK-OV-3
  GI50: 38 µM
  CC50: > 100 µM
  TGI: > 100 µM
[1]
  GI50: 32.4 µM
  LC50: > 100 µM
  TGI: > 100 µM
OVCAR-5
  GI50: 52.5 µM
  CC50: > 100 µM
  TGI: > 100 µM
SK-MEL-2
  GI50: 42.7 µM
  LC50: > 100 µM
  TGI: > 100 µM
HCT-15
  GI50: 26.9 µM
  LC50: > 100 µM
  TGI: > 83.2 µM
Hs-578T
  GI50: 28.2 µM
  CC50: > 100 µM
  TGI: > 100 µM
Vibrio
  MIC: 20 µg/mL (≈ 43.9 µM)
MOLT-4
  GI50: 22.9 µM
  LC50: > 100 µM
  TGI: > 100 µM
[2]
  GI50: 25.1 µM
  LC50: > 100 µM
  TGI: 61.7 µM
786-0
  GI50: 22.9 µM
  LC50 (lethal concentration, 50%): > 100 µM
  TGI: 53.7 µM
NCI-H226
  GI50: 29.5 µM
  CC50: > 100 µM
  TGI: 97.7 µM
RXF 393
  GI50: 11.5 µM
  LC50: 66.1 µM
  TGI: 27.5 µM
NCI/ADR-RES
  GI50: 39.8 µM
  LC50: > 100 µM
  TGI: > 100 µM
COLO 205
  GI50: 16.2 µM
  LC50: > 100 µM
  TGI: 51.3 µM

## CC(=O)Nc1ccc(S(=O)(=O)NNC(=O)c2cccnc2Nc2ccc(Cl)cc2)cc1
HT-29
  GI50: 3.98 µM
  LC50: > 100 µM
  TGI: > 100 µM
SF-295
  GI50: 3.47 µM
  CC50: > 100 µM
  TGI: > 100 µM
NCI-H522
  GI50: 6.46 µM
NCI-H522; [3]
  CC50: > 100 µM
NCI-H522; read-out: Log TGI (converted)
  TGI: > 100 µM
EKVX
  GI50: 49 µM
  LC50: > 100 µM
  TGI: > 100 µM
SK-OV-3
  GI50: 57.5 µM
  CC50: > 100 µM
  TGI: > 100 µM
[1]
  GI50: 24 µM
  LC50: > 100 µM
  TGI: > 100 µM
IGROV-1
  GI50: 27.5 µM
IGROV-1; [3]
  CC50: > 100 µM
IGROV-1; read-out: Log TGI (converted)
  TGI: > 100 µM
HCT-15
  GI50: 13.8 µM
  LC50: > 100 µM
  TGI: > 100 µM
Hs-578T
  GI50: 24 µM
  CC50: > 100 µM
  TGI: > 100 µM
Vibrio
  MIC: 18 µg/mL (≈ 39.1 µM)
UO-31
  GI50: 91.2 µM
  LC50 (50% net cell death): > 100 µM
  TGI: > 100 µM
MOLT-4
  GI50: 50.1 µM
  LC50: > 100 µM
  TGI: > 100 µM
[2]
  GI50: 9.77 µM
  LC50: > 100 µM
  TGI: > 100 µM
786-0
  GI50: 47.9 µM
  LC50 (lethal concentration, 50%): > 100 µM
  TGI: > 100 µM
NCI-H226
  GI50: 42.7 µM
  CC50: > 100 µM
  TGI: > 100 µM
RXF 393
  GI50: 37.2 µM
  LC50: > 100 µM
  TGI: > 100 µM
COLO 205
  GI50: 10.2 µM
  LC50: > 100 µM
  TGI: 57.5 µM
RPMI-8226
  GI50: 28.8 µM
  LC50: > 100 µM
  TGI: > 100 µM
